Bioassay records deposited in PubChem BioAssay by Broad Institute.
This is one part of a sample in which hits are shown more often than they occur.
GASC1 inh: inhibitors of human demethylase GASC-1 KDM4C; hit rate 0.15% among 96,000; inhibition, % at 12.5 µM; Q9H3R0; AID 720574; GST-KDM4C 2-372, H3K9me3 peptide, LANCE TR-FRET;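 active = mean replicate inhibition above about 25%, with at least 55% of replicates also reaching it, limit read from the data, passing the limit was not always enough; inconclusive = only one of those two conditions met; inactive = neither condition met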
Target sequence (Q9H3R0 2-372 limits assumed): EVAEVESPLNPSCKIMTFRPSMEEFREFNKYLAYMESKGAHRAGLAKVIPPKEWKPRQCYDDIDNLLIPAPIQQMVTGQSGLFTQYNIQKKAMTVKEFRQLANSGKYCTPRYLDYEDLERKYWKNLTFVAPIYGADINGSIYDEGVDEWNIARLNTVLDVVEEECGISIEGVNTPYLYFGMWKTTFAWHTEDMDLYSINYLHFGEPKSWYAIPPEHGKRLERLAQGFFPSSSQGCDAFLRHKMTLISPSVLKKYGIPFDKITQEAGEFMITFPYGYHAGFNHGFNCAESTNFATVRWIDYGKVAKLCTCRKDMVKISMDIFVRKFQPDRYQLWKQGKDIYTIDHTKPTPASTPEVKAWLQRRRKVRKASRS
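Material: GST-tagged GASC-1 (JMJD2C) catalytic fragment, aa 2-372. Input: enzyme final amount 10 nM. Medium: HEPES buffer, pH 7.5, plus ascorbate. Reagent: H3K9me3 peptide substrate, Fe(II), 2-oxoglutarate. Doses: single dose. Times: reaction 30 min RT, detection step 1 h RT. Measured by: LANCE TR-FRET. Evaluation: Fall in 671/618 emission ratio as inhibition.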
IDH1 R132H inh: blocks human IDH1 R132H reductase activity | hit rate 0.18% among 70,000 | O75874 | diaphorase/resazurin fluorescence, 60 min | inhibition, % at 10 µM; in the data active = inhibition above about 34%; inconclusive = no clear call, values can overlap the other calls; inactive = below about 11%
T cruzi growth-1: blocks T. cruzi growth in NIH3T3 culture. T. cruzi beta-gal in NIH3T3, GalScreen luminescence, 90 h. inhibition, % at 8.34 µM. hit rate 5.9% among 77,000;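 active = mean inhibition above about 93%, with at least 55% of replicates each passing it, limit read from the data, passing the limit was not always enough; inconclusive = only one of those two conditions holds; inactive = neither condition holds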
T cruzi growth-2: blocks T. cruzi growth in NIH3T3 host cells | shares compounds with T cruzi growth-1 | T. cruzi beta-gal in NIH3T3, GalScreen luminescence, 90 h | inhibition, % at 8.35 µM | hit rate 72% among 5,600 | AID 651739;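 active = mean replicate inhibition above about 95% and at least 55% of replicates individually reaching it, limit read from the data; inconclusive = only one of the two criteria is met; inactive = neither criterion is met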
T cruzi growth-3: inhibitors of T. cruzi proliferation; shares compounds with T cruzi growth-1; T. cruzi beta-gal in NIH3T3, GalScreen luminescence, 90 h; inhibition, % at 2.09 µM; hit rate 21% among 5,600; AID 651740;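 active = mean inhibition above about 95%, with at least 55% of replicates also reaching it, limit read from the data; inconclusive = meets just one of the two conditions; inactive = meets neither condition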
3T3 cytotox: cytotoxicity in mouse NIH/3T3 fibroblasts; shares compounds with T cruzi growth-1; AID 651742; NIH/3T3 viability, CellTiter-Glo ATP luminescence, 90 h; hit rate 14% among 5,600; cytotoxicity (signal decrease), % at 8.35 µM;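 active = mean signal decrease across replicates above about 35% based on untreated-well scatter, with enough replicates individually passing, limit read from the data; inconclusive = no rule stated though some were filed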
3T3 cytotox 2: cytotoxicity in mouse NIH/3T3 fibroblasts | AID 651744 | hit rate 56% among 5,600 | inhibition, % at 24.9 µM | NIH/3T3 viability, CellTiter-Glo ATP luminescence, 90 h | shares compounds with T cruzi growth-1;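 active = mean loss of cell viability signal at or above a set limit, and enough replicates individually reaching it; inconclusive = meets only the mean limit or only the replicate share; inactive = meets neither condition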
Hits are given with their value; n = inactive; u = inconclusive; x = no result given.

SMILES | GASC1 inh | IDH1 R132H inh | T cruzi growth-1 | T cruzi growth-2 | T cruzi growth-3 | 3T3 cytotox | 3T3 cytotox 2
Cc1noc(C)c1NC(=O)Nc1ccc2c(c1)C(=O)N([C@@H](C)CO)C[C@@H](C)[C@@H](CN(C)S(=O)(=O)c1ccc(Cl)cc1)OCCCC[C@@H](C)O2 | n | n | n | x | x | x | x
N#Cc1c(NC(=O)C2CC(c3ccccc3O)=NO2)sc2c1CCCC2 (centres undefined) | x | n | x | x | x | x | x
O=C(C[C@H]1CC[C@H]2[C@@H](COC[C@H](O)CN2Cc2cc(F)ccc2F)O1)N1CCc2ccccc2C1 | n | x | 98 | n | n | n | n
O=C(CSc1nnnn1-c1cccc2ccccc12)c1ccc(O)c(O)c1 | x | n | x | x | x | x | x
C[C@@H]1CN([C@H](C)CO)C(=O)c2cc(NS(=O)(=O)c3ccc(Cl)cc3)ccc2O[C@@H](C)CCCCO[C@H]1CN(C)S(=O)(=O)c1cccs1 | n | x | n | x | x | x | x
CC(=O)c1ccc(NC(=O)CSc2n[nH]c(C)n2)cc1 | x | n | x | x | x | x | x
C[C@H](CO)N1C[C@H](C)[C@@H](CN(C)S(=O)(=O)c2ccc(F)cc2)OCCCC[C@H](C)Oc2ccc(NC(=O)Nc3ccc(F)cc3)cc2C1=O | n | n | 100.3 | 108.2 | n | n | n
CCCN(C)C[C@H]1Oc2cc(C#Cc3ccccc3OC)ccc2S(=O)(=O)N([C@H](C)CO)C[C@H]1C | n | n | n | x | x | x | x
Cc1ccc2cc(S(=O)(=O)NCc3ccco3)ccc2c1 | x | n | x | x | x | x | x
O=C(c1ccc(F)cc1)N1CCCCN2[C@@H](CO)[C@H](c3ccc(/C=C/c4ccccc4)cc3)[C@@H]2C1 | n | x | 111.7 | 95.1 | n | 59.7 | 103.3
Cc1ccc(-c2ccc3c(c2)O[C@@H](CN(C)Cc2ccccn2)[C@H](C)CN([C@@H](C)CO)S3(=O)=O)cc1 | n | n | 119.0 | 98.2 | n | 64.1 | 103.3
CCC(=O)N1CC[C@@H]2[C@H]1c1cc(-c3ccccc3)ccc1N[C@@H]2CO | n | x | n | x | x | x | x
C[C@@H]1CN([C@@H](C)CO)C(=O)c2cc(NC(=O)c3ccccc3)ccc2O[C@@H](C)CCCCO[C@@H]1CN(C)C(=O)Nc1ccc(C(F)(F)F)cc1 | n | x | u | 104 | 101 | n | 80
COCC(=O)N1CC[C@@H]2[C@@H](CO)N(C)c3ccc(-c4ccccc4)cc3[C@@H]21 | n | x | 98 | 104 | n | n | n
O=C(O)CNc1ncnc2oc(-c3ccccc3)c(-c3ccccc3)c12 | x | n | x | x | x | x | x
Cc1ccc(S(=O)(=O)N(C)C[C@H]2OCCCC[C@H](C)Oc3ccc(NC(=O)Nc4ccccc4)cc3C(=O)N([C@H](C)CO)C[C@@H]2C)cc1 | n | x | 110 | 103 | n | n | n
COc1ccc(NC(=O)COc2ccc(C)c(C)c2)cc1NC(=O)c1ccco1 | x | n | x | x | x | x | x
C[C@@H]1CCCCO[C@H](CN(C)Cc2ccccc2)[C@@H](C)CN([C@@H](C)CO)C(=O)c2cc(NS(=O)(=O)c3ccccc3)ccc2O1 | n | n | n | x | x | x | x
C[C@H](CO)N1C[C@H](C)[C@H](CN(C)Cc2ccccn2)Oc2cc(-c3ccncc3)ccc2S1(=O)=O | n | n | 105.9 | n | n | n | n
CS(=O)(=O)N1[C@H](CO)[C@@H](c2ccc(C#CC3CCCCC3)cc2)[C@@H]1C#N | n | x | n | x | x | x | x
N#C[C@@H]1[C@@H](c2ccccc2)[C@@H](CO)N1S(=O)(=O)c1ccc(-c2ccccc2)cc1 | n | x | 102.8 | 100.4 | n | n | n
Cc1cccc(-c2ccc([C@@H]3[C@@H](CO)N4CCCCN(S(=O)(=O)c5cccs5)C[C@@H]34)cc2)c1 | n | x | 115 | 106 | n | 44 | 70
O=C(c1ccc2c(c1)OCO2)N1CC[C@@H]2[C@H]1c1cc(C#Cc3ccccc3)ccc1N[C@@H]2CO | n | x | 93 | 107 | n | n | n
CCCNC(=O)N1[C@H](C#N)[C@@H](c2ccc(-c3cccnc3)cc2)[C@@H]1CO | n | x | n | x | x | x | x
CC(C)(C)[S@@](=O)N1Cc2cc(C(=O)NCCN3CCCC3)nc(-c3cccc(-c4ccc(C#N)cc4)c3)c2[C@H]1CCO | n | n | n | x | x | x | x
CC1=C(C(=O)c2ccccc2)C(NC(=O)c2ccncc2)(C(F)(F)F)C(=O)N1Cc1ccccc1 (centres undefined) | x | n | x | x | x | x | x
Cc1ccc(-c2ccc3c(c2)O[C@@H](CN(C)Cc2ccccn2)[C@H](C)CN([C@H](C)CO)S3(=O)=O)cc1 | n | x | n | x | x | x | x
C=C(C(=O)O[C@@H]1O[C@H](CO)[C@@H](O)[C@H](O)[C@H]1O)[C@@H]1CC[C@@]2(C)C[C@H](O)C[C@@](C)(O)C2C1 (some centres undefined) | x | n | x | x | x | x | x
C[C@H]1CN([C@@H](C)CO)S(=O)(=O)c2ccc(-c3ccccc3)cc2O[C@H]1CN(C)Cc1cccc(F)c1 | n | x | 119 | n | 102 | n | 107
CCSc1nc2ccccc2n1C(CC(=O)O)C(=O)O (centres undefined) | x | n | x | x | x | x | x
